Results as given in publication PMC7704123 (Journal of natural products, 2020).

Assays:
Format in all cases: cell-based, human
[1] = test system: mTORC1 signaling in MDA-MB-453 cells; test: Immunoblotting of mTORC1 signaling pathway; details: immunoblot
Outline: (§1)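 Cells (IMEM, 5% FBS) exposed to 100 nM test compound, 100 nM oligomycin, 10 nM rapamycin or DMSO vehicle for 2, 6 or 18 h. Scraped whole-cell lysates with PMSF, Na3VO4 and protease inhibitors; 10 μg protein per lane on 10% Bis-Tris SDS-PAGE, PVDF transfer. Blots probed for phospho/total AKT S473, mTOR S2448, S6K T389, RPS6 S235/236, 4E-BP1 T37/46 and GAPDH; IRDye infrared detection; two independent experiments.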

[2] = test system: mTORC1 signaling in MDA-MB-231 cells; test: Immunoblotting of mTORC1 signaling pathway; details: immunoblot
Outline: as §1

[3] = test system: MDA-MB-453 and SUM185PE cells; test: SRB assay, LAR subtype TNBC cell lines taken together; details: MDA-MB-453 and SUM185PE versus MDA-MB-231, HCC1806 and HCC70, Figure 7C
Outline: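 Cells seeded at predetermined densities, left to adhere, then given test compound or DMSO vehicle for 48 h. Fixed, stained with sulforhodamine B, absorbance read at 560 nm. MDA-MB-453, MDA-MB-231 and SUM185PE were grown in IMEM with 5% FBS; HCC1806 and HCC70 in RPMI-1640 with 5% FBS. Proliferation taken relative to vehicle; GI50 by non-linear regression; three independent experiments, each in triplicate.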

[4] = 100 nM oligomycin, 2, 6 or 18 h

SMILES	mTOR signaling ([1]; 10 nM rapamycin, 2, 6 or 18 h)	mTOR signaling ([2]; 10 nM rapamycin, 2, 6 or 18 h)	growth of LAR cells as compared to other TNBC cell lines [3]	mTOR activity (RPS6 and S6K phosphorylation) [1, 4]	mTOR activity (RPS6 and S6K phosphorylation) [2, 4]
CO[C@H]1C[C@@H]2CC[C@@H](C)[C@@](O)(O2)C(=O)C(=O)N2CCCC[C@H]2C(=O)O[C@H]([C@H](C)C[C@@H]2CC[C@@H](O)[C@H](OC)C2)CC(=O)[C@H](C)/C=C(\C)[C@@H](O)[C@@H](OC)C(=O)[C@H](C)C[C@H](C)/C=C/C=C/C=C/1C [Rapamycin]	inhibited mTOR signaling in both cell lines	inhibited mTOR signaling in both cell lines			
CC[C@H]1/C=C/C=C/C[C@@H](C)[C@H](O)[C@@](C)(O)C(=O)[C@@H](C)[C@H](O)[C@@H](C)C(=O)[C@@H](C)[C@H](O)[C@@H](C)/C=C/C(=O)O[C@@H]2[C@H](C)[C@H](CC1)O[C@]1(CC[C@H](C)[C@H](C[C@@H](C)O)O1)[C@H]2C [oligomycin]			selectively inhibited the growth	selectively inhibited mTOR activity	but not in the resistant MDA-MB-231 cells
